# Compound activity (PubChem BioAssay)
# MPTP block = inhibitors of mitochondrial permeability transition pore. isolated mouse mitochondria, Ca2+ swelling absorbance, 30 min. inhibition, % at 10 µM. 360,000 compounds, 1.4% hits. AID 602449;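 active = inhibition of 50% or more, scaled per plate between neutral and stimulator controls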;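 also: 0% = DMSO wells given calcium and 100% = 1 mM EGTA wells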
# EBI2 block = antagonists of human EBI2 receptor; 360,000 compounds, 0.81% hits; inhibition, % at 5 µM; EBI2 beta-arrestin recruitment, luminescence, 7a,25-OHC stimulated; in the data active = inhibition above about 38%;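 also: enzyme fragment complementation signal reports receptor beta-arrestin coupling in cells; 0% = agonist plus DMSO wells and 100% = wells without agonist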
# Target sequence (P32249 whole entry, looked up, the tested form may be a part): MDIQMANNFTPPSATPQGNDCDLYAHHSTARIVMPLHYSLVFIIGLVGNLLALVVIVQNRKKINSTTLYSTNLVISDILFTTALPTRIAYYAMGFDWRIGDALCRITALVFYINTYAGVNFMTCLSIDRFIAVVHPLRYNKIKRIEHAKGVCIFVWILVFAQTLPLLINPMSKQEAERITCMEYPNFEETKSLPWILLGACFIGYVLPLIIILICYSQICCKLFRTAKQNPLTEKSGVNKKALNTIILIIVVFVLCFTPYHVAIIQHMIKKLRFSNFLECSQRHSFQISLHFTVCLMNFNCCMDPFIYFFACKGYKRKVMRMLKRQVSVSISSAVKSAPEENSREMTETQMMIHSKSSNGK
# SENP1 FRET inh = blocks the human SENP1 SUMO protease catalytic domain. AID 624204. inhibition, % at 10 µM. recombinant SENP1 catalytic domain, CyPet-SUMO1-YPet FRET cleavage. Q9P0U3. 360,000 compounds, 0.21% hits;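 active = inhibition at least 30% at 10 µM, raw YFP signal under a set limit, fluorescence ratio 0.5 to 1.5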;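 also: 0% = enzyme with DMSO and 100% = no enzyme wells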
# Target sequence (Q9P0U3 419-644 limits assumed): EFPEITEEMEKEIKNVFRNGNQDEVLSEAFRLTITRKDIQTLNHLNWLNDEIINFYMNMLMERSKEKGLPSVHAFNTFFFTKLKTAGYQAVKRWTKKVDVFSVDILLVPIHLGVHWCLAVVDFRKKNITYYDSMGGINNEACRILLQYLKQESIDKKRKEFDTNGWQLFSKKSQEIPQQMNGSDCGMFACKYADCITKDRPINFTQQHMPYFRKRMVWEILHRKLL
#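 Assay system – human recombinant His6-tagged SENP1 catalytic domain enzyme · Input – SENP1 enzyme, 20 pM final · Buffer or medium – Tris pH 8 buffer plus EDTA, NaCl, BME, BSA, NP40, catalase · Schedule – 50 min reaction at room temperature · Technique – FRET read of cyan and yellow fluorescence · Control set – no-enzyme wells low, DMSO-plus-enzyme wells high control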
# GRIN3A LBD mod = modulates the human NR3A ligand-binding domain. 340,000 compounds, 2.5% hits. NR3A LBD differential scanning fluorimetry, Tm shift; 0% = protein alone, 100% = glycine-bound protein. Tm shift relative to glycine control, % at 25 µM;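 active = melting temperature shift of at least 10% of the positive control shift, at one fixed dose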
# Numbers without * were called inactive; . = not tested or not shown; ! = repeats disagree. Hits are enriched below; roughly 4.4% of the tested compounds scored in any of these assays.
SMILES,MPTP block,EBI2 block,SENP1 FRET inh,GRIN3A LBD mod
COC(=O)CSc1nc(C2CC2)cc(C(F)(F)F)c1C#N,1,6,-4,18*
CCC(C(=O)O)N1C(=O)/C(=C/C(C)=C/c2ccccc2)SC1=S (stereo unspecified),5,8,-2,3
COC(c1ccc(Cl)cc1)(c1ccc(Cl)cc1)C(Oc1nc(C)cc(C)n1)C(=O)O (stereo unspecified),2,-7,-1,-2
Cc1ccc(-c2cc(C(=O)N/N=C/C=C/c3ccccc3)n[nH]2)s1,9,10,0,19*
Clc1ccc(SCc2nc3ccccc3[nH]2)cc1,16,8,-6,-3
Cc1ccc(C(=O)NCCSc2ccc(Cl)cc2)cc1S(=O)(=O)Nc1ccccc1,48,23,2,22*
O=c1c2c([N+](=O)[O-])cc([N+](=O)[O-])cc2sn1-c1ccc(Br)cc1,1,78*,3,-30
CCOc1ccc(N=C/C=C/c2ccccc2)c(O)c1,1,-9,-12,-1
O=C(c1cc(-c2cccs2)on1)N1CCN(c2ccc(F)cc2)CC1,0,41,0,13*
c1ccc(COc2ccc(Nc3ncnc4nc[nH]c34)cc2)cc1,1,3,0,26*
CC(=O)c1ccc(NC(=O)CSCC(=O)Nc2ccc3ccccc3c2)cc1,-5,-13,1,13*
O=C(/C=C/c1cccc([N+](=O)[O-])c1)OC1CCCCC1=O (stereo unspecified),-2,-12,2,12*
COc1cccc(OC)c1C(=O)Nc1ccc2c(c1)Cc1ccccc1-2,-2,27,2,-3
COc1ccc(Oc2nccc(-c3ccc(Cl)cc3)n2)cc1,4,8,1,0
Oc1[nH]c2ccc(Br)cc2c1N=NC(=S)N1CCOCC1,1,42*,3,-4
C/C(=N\NC(=O)CSCc1ccc([N+](=O)[O-])cc1)c1cccc(Br)c1,0,-2,1,-10
Cc1cc(C(F)(F)F)c2c(C)nn(-c3ccccc3)c2n1,2,0,1,-1
Cc1ccc(C(=O)NC(=S)NCC2CCCO2)cc1Br (stereo unspecified),-1,-5,3,-3
CCOc1cccc(-c2c(C(=O)N/N=C/c3ccc(Br)cc3)nnn2-c2nonc2N)c1,-2,29,1,17*
CC(C)CNC(=O)CCCc1c[nH]c2ccccc12,2,1,-3,0
O=[N+]([O-])c1cc2no[n+]([O-])c2cc1N1CCCCC1,3,-30,9,10
O=C(N/N=C/c1cccc(O)c1)c1ccc(COc2ccccc2Br)cc1,5,-1,-1,35*
CCOc1ccc(S(=O)(=O)N2c3ccccc3CC2C)cc1 (stereo unspecified),6,-1,0,14*
COc1ccc(S(=O)(=O)N(C)C)cc1NC(=O)c1ccc2c(c1)NC(=O)C(C)S2 (stereo unspecified),-1,-9,0,-1
COc1cc(/C=C2\OC(=O)c3c(OC)cccc32)ccc1O,-1,-13,-18,17*
SMILES,MPTP block,EBI2 block,SENP1 FRET inh,GRIN3A LBD mod
CSC(=S)NN=C(C)c1cccc(C)n1,-1,11,3,15*
CC(NC(=O)C12CC3CC(CC(C3)C1)C2)C(=O)N/N=C/C1=C(N2CCOCC2)C(=C\c2ccccc2)/CC1 (stereo unspecified),2,32,3,-8
O=C(CCc1ccccc1)Nc1cc2c3c(c1)CC(=O)N3CCC2,-2,-4,0,6
COc1ccccc1C(=O)NCC(=O)NCCC(c1ccccc1)c1ccccc1,-2,5,2,1
COc1cc(-c2nc3ccccn3c2NCc2ccccc2)ccc1SC1CCCCC1,8,24,-28,-5
Cc1ccc(C(=O)NCCc2c[nH]c3ccccc23)s1,0,20,0,27*
COc1ccc(/C(N)=N/OC(=O)c2cccs2)cc1OC,0,-1,1,22*
CN(Cc1ccccc1)C(=O)COC(=O)C12CC3CC(CC(Br)(C3)C1)C2,0,4,0,-1
COc1ccc(-c2cn[nH]c2-c2ccc(OC)cc2O)cc1,2,6,0,.
CC(=O)NC(c1ccccc1)c1nc(/C=C/c2ccccc2)cs1 (stereo unspecified),0,3,0,.
Cc1ccc(NC(=S)Nc2ccc3cn[nH]c3c2)cc1C,1,-13,-1,7
CN1CCN(S(=O)(=O)c2ccc(NC(=O)C(C)(C)C)cc2)CC1,-2,5,5,11*
COC(=O)[C@H](Cc1ccccc1)NC(=O)NCC1CCCO1 (stereo partly specified),-3,-14,2,14*
O=C1CC(c2cccs2)Cc2nc(NCC3CCCO3)ncc21 (stereo unspecified),0,-11,0,0
C/C(=N\NC(=O)c1nnn(-c2nonc2N)c1CN(C)c1ccccc1)c1ccccc1O,0,-5,-24,14*
O=C(c1ccccc1F)N1CCN(c2ccccc2F)CC1,0,-8,2,12*
COc1ccc(S(=O)(=O)N2CC(C)N(C(=O)N(C)C)C2C)cc1 (stereo unspecified),1,14,-1,-1
CSc1nc2ccc(NC(=O)c3ccco3)cc2s1,-1,2,1,4
CSc1nnc2c3cc(F)ccc3n(Cc3ccccc3)c2n1,3,-1,-58,39*
O=C(CSc1nnnn1C1CCCCC1)Nc1ccccc1N1CCOCC1,-2,5,1,-2
O=C(Nc1ccc(Br)cc1)c1cccc(S(=O)(=O)Nc2ccccn2)c1,0,3,2,7
COc1cccc2sc(NC(=O)c3ccc(Br)s3)nc12,0,14,0,11*
COc1cccc(/C=N/NC(=O)N/N=C/c2cccc(OC)c2O)c1O,3,-4,-1,35*
CNC(=O)CSc1ncnc2c1cnn2-c1ccccc1,-2,6,0,-1
O=C(Nc1ccc(Br)cc1)c1ccc2ncsc2c1,0,7,-19,27*
CCSc1nnc(NC(=O)CCC2CCCCC2)s1,3,-6,1,0
CSCc1ccc(C(=O)N2CCC(CCC(=O)N(C)Cc3ccccc3)CC2)o1,-1,4,0,-3
O=C(Nc1ccccc1)Nc1snnc1C(=O)Nc1cccc(O)c1,0,13,-3,24*
CN(C)c1ccc(/C=C2\SC(=S)N(Nc3ncc(C(F)(F)F)cc3Cl)C2=O)cc1,5,26,-23,3
Cc1ccc2nc(-c3ccc(NC(=O)CN(c4ccccc4C)S(C)(=O)=O)cc3)sc2c1,2,-1,-17,15*
